Source: PubChem
Hits are enriched below; roughly 2.1% of the tested compounds scored in any of these assays.
Pf gamet viab: P. falciparum stage V gametocyte viability inhibition. P. falciparum stage V gametocytes, ATP luminescence, 24 h. inhibition, % at 10.9 µM. actives 0.065% (n = 150,000);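 active = inhibition above the mean plus 3 SD of compounds within the control limits, set per campaign, cut at about 38% in these data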
TNF necrop inh: inhibitors of TNF-alpha induced necroptosis in Jurkat FADD-/- cells; Jurkat FADD-/- TNF necroptosis rescue, ATP luminescence, 24 h; 0 = TNF only, 100 = no-TNF cells; activation (protection from cell death), % at 10 µM; actives 0.068% (n = 220,000);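 active = activation, meaning protection from cell death, of at least 50% relative to plate controls; inactive = activation below 50%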;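 also: necroptosis triggered by 40 ng/mL TNF-alpha added together with compound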
Wee1 degr inh: inhibitors of human Wee1 degradation. HeLa Luc-Wee1K328M stability, luciferase luminescence; 100% = proteasome inhibitor MG132 effect. P30291. actives 1.2% (n = 220,000). reporter increase, % at 5 µM;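 active = activation above the mean of all tested compounds plus 3 SD, set per screening run, cut at about 8.8% in these data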;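 also: cells exposed to compound for 20 h before luminescence read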
zVAD death inh: blocks zVAD induced death of L929 cells; L929 zVAD necroptosis rescue, ATP luminescence, 24 h; with zVAD 60 µM; viability rescue, % at 10 µM; actives 0.38% (n = 220,000);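 active = activation, scaled between plate controls, above about 75%, limit read from the data; inactive = activation under that limit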
Calpain2 inh: calpain II (pig) inhibition; inhibition, % at 16 µM; purified calpain II, fluorogenic peptide substrate, 30 min; actives 0.37% (n = 220,000);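 active = inhibition above about 50%, limit read from the data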
RBBP9 inhibitor: blocks human serine hydrolase RBBP9; inhibition, % at 7.94 µM; O75884; recombinant RBBP9, FP-Rh probe fluorescence polarization; actives 0.2% (n = 220,000);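 active = inhibition above the campaign mean of all tested compounds plus 3 SD, cut at about 14% in these data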
Target sequence (O75884 whole entry, looked up): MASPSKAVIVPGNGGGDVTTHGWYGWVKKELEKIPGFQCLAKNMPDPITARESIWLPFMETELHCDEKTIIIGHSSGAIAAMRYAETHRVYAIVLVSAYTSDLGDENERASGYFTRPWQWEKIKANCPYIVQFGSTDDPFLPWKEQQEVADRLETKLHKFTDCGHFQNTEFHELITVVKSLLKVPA
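Controls: DMSO-treated enzyme wells and wells lacking RBBP9 | Material: RBBP9 protein | Technique: Fluorescence polarization | Replication: Single well per compound, no replicates | Buffer or medium: Tris-NaCl-Pluronic buffer, pH 8.0 | Timing: 30 min compound preincubation, 45 min probe labeling, 25 °C | Read-out basis: Percent inhibition from mP, scaled between DMSO and no-protein wells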
Each line names hits and unclear results; the compound was inactive in the other large screens.

O=C(Oc1ccc(-c2cnc3ccccc3n2)cc1)c1ccco1	zVAD death inh 79
O=C(N1CCN(c2ncccn2)CC1)C12CC3CC(CC(C3)C1)C2	none (no result: TNF necrop inh, Wee1 degr inh, zVAD death inh, Calpain2 inh, RBBP9 inhibitor)
COc1ccc(/C=C(\NC(=O)c2ccccc2Cl)C(=O)NCCCC(=O)O)cc1	Calpain2 inh 52 (no result: Pf gamet viab)
O=C(NN=C1C2CC3CC(C2)CC1C3)c1cccs1	Wee1 degr inh 9.5 (no result: Pf gamet viab)
Cc1ccc(-c2c3c(=O)n(C)c(=O)n(C)c3cn2Cc2cccnc2)cc1	Wee1 degr inh 24 (no result: Pf gamet viab)
CC(C)c1ccccc1NC(=O)COC(=O)c1ccc(Cl)c(S(=O)(=O)N2CCCCCC2)c1	none
Cc1cccc(CC(=O)Nc2cc(=O)n(C)c(=O)n2C)c1	none (no result: Pf gamet viab)
CCOC(=O)[C@H]1O[C@@H]1C(=O)N[C@@H](CC(C)C)C(=O)NCCC(C)C	Calpain2 inh 97 (no result: Pf gamet viab, TNF necrop inh, zVAD death inh)
Cc1ccccc1NC(=O)Cn1c(NCC(C)O)nc2ccccc21 (stereo not drawn)	none
CCOc1cc(/C=N/n2cnnc2)ccc1OS(=O)(=O)c1ccccc1	Calpain2 inh 63
O=C(NN=C1CCCC1)c1cccs1	none
COc1cccc(CNC(=O)CNC(=S)N(Cc2ccccc2)Cc2ccccc2F)c1	Calpain2 inh 54
c1ccc2c(c1)ccc1nnc(SCc3ccc4c(c3)OCO4)n12	none (no result: Pf gamet viab)
O=C(Nc1cccc2ccccc12)/C(Cl)=C/c1ccccc1	Calpain2 inh 58
COC(=O)c1ccccc1NC(=O)NC1CCCC1	Wee1 degr inh 9.5
COC(=O)C(Cc1ccc(OC(=O)c2ccc(Cl)cc2)cc1)N1Cc2ccccc2C1=O (stereo not drawn)	none
O=C(Nc1cccs1)Nc1ccc(F)cc1F	Wee1 degr inh 9.0
O=[N+]([O-])c1cccc(/C=C/c2ccccn2)c1	Wee1 degr inh 10.0 (no result: Pf gamet viab)
O=c1cc(N2CCOCC2)c2ccccc2o1	none (no result: Pf gamet viab)
O=C(CN1CCCC1)Nc1ccc(Br)cc1[N+](=O)[O-]	none (no result: TNF necrop inh, Wee1 degr inh, zVAD death inh, Calpain2 inh, RBBP9 inhibitor)
O=C1CC(c2ccccc2)CC(O)=C1C=NCc1ccccc1 (stereo not drawn)	none
CC(=O)Nc1ccc(NC(=O)CN(c2cc(Cl)ccc2Cl)S(C)(=O)=O)cc1	none
Cc1cccc(NC(=O)CSc2nnc(Cc3ccccc3)o2)c1	none
O=[N+]([O-])c1ccc(NC(=S)NCCc2ccccc2)cc1	none
Cc1nnc(SCC(C)C)[nH]c1=O	Wee1 degr inh 9.4 (no result: Pf gamet viab)
CC1(C)CC2CC(C)(CN2C(=O)COC(=O)c2cc(Cl)cc(Cl)c2N)C1 (stereo not drawn)	none (no result: Pf gamet viab)
COc1ccc(Nc2c(-c3ccc(C)cc3)nc3cnccn23)cc1	Calpain2 inh 75
COc1ccc(CNC(=O)CN(c2cccc([N+](=O)[O-])c2)S(C)(=O)=O)cc1	none
Cc1ccc(CSc2nc3ccccc3cc2C=O)cc1	Wee1 degr inh 10
O=C(O)c1ccc(-c2ccc(/C=C3\NC(=O)N(Cc4ccc(Cl)cc4)C3=O)o2)cc1Cl	none
CC1(C)CN2C(=O)c3ccccc3C2(C)S1 (stereo not drawn)	none (no result: Pf gamet viab)
CC(C)=N/N=C1/NC(=O)C(CC(=O)Nc2cc(Cl)ccc2C)S1 (stereo not drawn)	none (no result: Pf gamet viab)
Nc1ccc(-c2nnnn2-c2ccc(N)cc2)cc1	none (no result: TNF necrop inh, Wee1 degr inh, zVAD death inh, Calpain2 inh, RBBP9 inhibitor)
Cc1ccc2oc(-c3ccco3)cc(=O)c2c1	none
Cc1ccc(C2=NNC(c3cccc(F)c3)S2)cc1 (stereo not drawn)	Wee1 degr inh 15
S=C(c1ccc(-c2ccc(Cl)cc2Cl)o1)N1CCCCC1	Wee1 degr inh 10 (no result: Pf gamet viab)
CCC(=O)Nc1nnc(SCC(=O)Nc2ccc(F)cc2)s1	none (no result: Pf gamet viab)
CN(CC(=O)Nc1ccc(S(=O)(=O)N2CCCC2)cc1)Cc1c(F)cccc1Cl	none
CC(NC(=S)NCCc1ccccc1)C(c1cccs1)N1CCN(Cc2ccccc2)CC1 (stereo not drawn)	none (no result: Pf gamet viab)
CCOC(=O)C1CSC(CC(=O)Nc2ccc(Cl)c(Cl)c2)C(=O)N1 (stereo not drawn)	none (no result: Pf gamet viab)
CCNC(=O)c1ccc(=O)n(Cc2ccc(Cl)cc2Cl)c1	none (no result: TNF necrop inh, Wee1 degr inh, zVAD death inh, Calpain2 inh, RBBP9 inhibitor)
Cc1ccc(C)c(NC(=O)/C(C#N)=C/c2ccc(Sc3nncn3C)c([N+](=O)[O-])c2)c1	none (no result: Pf gamet viab)
O=S(=O)(Oc1ccccc1/C=N/n1cnnc1)c1ccccc1	none
COC(=O)c1ccc(CO/N=C/c2ccc(OC)cc2)o1	none
Fc1cccc(C2NN=C(c3ccccc3)S2)c1 (stereo not drawn)	none (no result: Pf gamet viab)
OCCCNC(=S)Nc1ccc(Br)cc1Cl	Wee1 degr inh 8.9
COc1cccc(CN2CCN(Cc3ccc(C#CC(C)(C)O)s3)CC2CCO)c1 (stereo not drawn)	Wee1 degr inh 10.1
COCC(=O)Nc1ccc(Br)cc1C	Pf gamet viab 39
CC1=C(C(=O)N2CCOCC2)C(c2ccc(-c3ccccc3)cc2)NC(=S)N1 (stereo not drawn)	none
Clc1ccc(-c2nnnn2-c2ccc(Cl)c(Cl)c2)cc1Cl	Calpain2 inh 55.3 (no result: Pf gamet viab)
Cc1c(O)ccc(C(=O)COc2ccc(F)cc2)c1O	Wee1 degr inh 10 (no result: Pf gamet viab)
Cc1[nH]nc(Nc2ccc(Br)cc2)c1[N+](=O)[O-]	Wee1 degr inh 9.2
Cn1cnnc1SCC(=O)NC1CCCCC1	none
COc1ccccc1C(=O)C1CCCN(C(=O)CSc2ccccn2)C1 (stereo not drawn)	Wee1 degr inh 10
Cc1ccc2nc(-c3ccc(NC(=O)CSc4nc(N)cc(=O)[nH]4)cc3)sc2c1	Wee1 degr inh 10.7
O=S(=O)(c1ccccc1)N1CC=C(c2ccccc2)CC1	none
Cc1nn2cc(-c3ccc(-c4ccccc4)cc3)nc2s1	none (no result: Pf gamet viab)
CC(C)[C@H](NC(=O)c1ccccc1)C(=O)OCC(=O)NCc1ccc(F)cc1	none (no result: Pf gamet viab)
c1ccc(-c2ccc(-c3ccncn3)cc2)cc1	none (no result: TNF necrop inh, Wee1 degr inh, zVAD death inh, Calpain2 inh, RBBP9 inhibitor)
COc1ccccc1-c1cc(C(=O)N/N=C/c2cccs2)c2ccccc2n1	Wee1 degr inh 10 (no result: Pf gamet viab)
CC1=CC(=O)c2c(O)ccc(O)c2C1=O	RBBP9 inhibitor 16 (no result: Pf gamet viab)
O=C(NCCO)C(=O)c1c(-c2ccccc2)cc2ccccn12	none
Nc1[nH]nc2nc(N3CCCC3)nc(-c3ccccc3)c12	none (no result: Pf gamet viab)
NC(=O)c1ccccc1NC(=O)NC1CCCCC1	Wee1 degr inh 10.5 (no result: Pf gamet viab)
O=c1c(Cl)c(N2CCCCC2)cnn1-c1nc2ccccc2[nH]1	none
O=C(O)C12CC3CC(C1)CC(n1ncc(NCc4ccco4)c(Cl)c1=O)(C3)C2	Wee1 degr inh 10.2
O=[N+]([O-])c1cc(C(F)(F)F)ccc1NCCNC(=S)Nc1ccc(Cl)cc1	Calpain2 inh 52
